Source: PubChem BioAssay
Rpn11 block = Rpn11 (PSMD14) deubiquitinase inhibitors, primary screen, biochemical, fluorescence polarization, uHTS; 26S proteasome non-ATPase regulatory subunit 14 (Homo sapiens), O00487; human 26S proteasome, Ub4-pepOG fluorescence polarization; 20S core pre-blocked with epoxomicin; inhibition, % at 20 µM; 0.59% of 360,000 active; AID 588493, 2011;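 active = inhibition at 20 µM, scaled to each plate's controls, above about 33%, limit read from the data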
HNF4A DNA FP = change in binding of human HNF4A to DNA, primary screen, biochemical, fluorescence polarization, FITC-DNA; Hepatocyte nuclear factor 4-alpha (Homo sapiens), P41235; 1 h; activity change, % at 10 µM; 0.3% of 360,000 active; in the data active = activity change above about 30%, passing the limit was not always enough
TPT1 inhibitor = Candida albicans TPT1 enzyme inhibitors, primary screen, biochemical, fluorescence polarization; inhibition, % at 5 µM; 0.81% of 300,000 active; recombinant caTPT1, FP RNA substrate dephosphorylation;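 active = inhibition above the mean of all tested compounds plus 3 SD, set per screening campaign, cut at about 24% in these data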;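 note: plate controls were DMSO alone for no effect and ferristatin control at 100 nM for full effect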
CSN inh = inhibitors of CSN-mediated cullin deneddylation, primary screen, biochemical, fluorescence polarization, uHTS. 0.38% of 360,000 active. Purified CSN, SCF-Nedd8-OG deneddylation. COP9 signalosome complex subunit 5 (Homo sapiens), Q92905. AID 651999, 2013. inhibition, % at 12.5 µM;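 active = pattern-corrected inhibition above about 35%, with an unprinted fluorescence ratio check between 0.5 and 1.5, limit read from the data, passing the limit was not always enough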;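 note: 0% = enzyme with substrate and 100% = substrate without enzyme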
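Assay system: purified human Csn5 enzyme expressed in HEK293T cells; Input: 0.24 nM Csn5 enzyme, final concentration; Reagent: 10 nM SCFSkp2-Nedd8OG; Compound dosing: 12.5 µM single point; Times: reaction 90 min, room temperature; Technique: fluorescence polarization readout.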
Rpn11 confirm = Rpn11 (PSMD14) deubiquitinase inhibitors, confirmation, biochemical, fluorescence polarization, single concentration | shares compounds with Rpn11 block | purified human 26S proteasome, Ub4-pepOG fluorescence polarization; proteasome pretreated with epoxomicin | inhibition, % at 20 µM | 29% of 1,900 active | AID 602318, 2012
MMP-2 counter = MMP-2 enzyme inhibition, confirmation, counter-screen for RPN11 inhibitor project, biochemical, fluorescence, single concentration; AID 602330, 2012; shares compounds with Rpn11 block; 4% of 1,900 active; inhibition, % at 20 µM; recombinant MMP-2, FRET peptide cleavage fluorescence;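 note: human MMP-2 activated beforehand with APMA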
Thrombin inh = bovine thrombin protease inhibition, confirmation, counter-screen for Rpn11 inhibitor project, biochemical, fluorescence polarization, single concentration; shares compounds with Rpn11 block; bovine thrombin cleavage of Ub4-pepOG; inhibition, % at 20 µM; 13% of 1,900 active;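 active = mean inhibition at least 40% at 20 µM, or signal 3 deviations below plate average, so some actives read negative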;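 note: plate controls were thrombin with DMSO for no effect and buffer wells lacking thrombin for full effect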
Target sequence (P00735 whole entry, looked up): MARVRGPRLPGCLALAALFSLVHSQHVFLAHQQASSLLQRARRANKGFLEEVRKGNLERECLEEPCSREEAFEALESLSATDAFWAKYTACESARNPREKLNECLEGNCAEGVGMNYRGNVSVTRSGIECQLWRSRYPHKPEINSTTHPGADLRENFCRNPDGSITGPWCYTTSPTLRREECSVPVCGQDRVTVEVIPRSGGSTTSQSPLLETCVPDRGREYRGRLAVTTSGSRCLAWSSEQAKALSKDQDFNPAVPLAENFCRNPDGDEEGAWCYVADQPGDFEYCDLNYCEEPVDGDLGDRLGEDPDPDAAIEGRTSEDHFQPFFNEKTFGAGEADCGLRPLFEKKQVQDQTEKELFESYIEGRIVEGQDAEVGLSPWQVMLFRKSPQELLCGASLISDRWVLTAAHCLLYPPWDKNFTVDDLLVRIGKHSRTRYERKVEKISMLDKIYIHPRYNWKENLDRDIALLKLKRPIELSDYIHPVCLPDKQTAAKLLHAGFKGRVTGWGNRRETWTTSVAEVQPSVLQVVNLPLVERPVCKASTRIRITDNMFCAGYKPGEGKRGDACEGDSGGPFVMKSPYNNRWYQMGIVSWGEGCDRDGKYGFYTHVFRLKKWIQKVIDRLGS
* marks the source's active call; other numbers are inactive results. Most compounds without a hit are left out; they make up all but 1.5% or so of the library. Cut-off read from the data, not from the text of the source, unless noted: active = inhibition above about 40%; inactive = the rest.

How did COc1ccc(Cc2c(C(C)(C)C)nc3c(C)cc(Br)cn23)c(C)c1 do in these assays?
Rpn11 block: -20.4; HNF4A DNA FP: -1.9; CSN inh: -6.0

What do the screens show for `Cc1ccccc1NC(=O)CCc1nnc2ccc(N3CCC4(CC3)OCCO4)nn12`?
Rpn11 block: -9.1; HNF4A DNA FP: 0.4; TPT1 inhibitor: -3.0; CSN inh: -2.4

What do the screens show for `CCCC[C@@H]1CNCCN1CCc1cccc(F)c1`?
Rpn11 block: -4.2; HNF4A DNA FP: 2.4; TPT1 inhibitor: -3.1; CSN inh: 5.0

Results for O=C(Nc1ccc(F)cc1)N(Cc1cccs1)Cc1cc2cc3c(cc2[nH]c1=O)OCO3 ?
Rpn11 block: 11.9; HNF4A DNA FP: -0.8; TPT1 inhibitor: 2.9; CSN inh: -4.6

Results for Cc1c(C(=O)Nc2c(F)cccc2F)sc2ncn(CC(=O)N3CCCCC3)c(=O)c12 ?
Rpn11 block: 7.2; HNF4A DNA FP: -0.1; TPT1 inhibitor: 4.2; CSN inh: -1.8

What do the screens show for `Cc1cc(-c2ccc(S(=O)(=O)N(C)c3ccc(C)c(C)c3)s2)on1`?
Rpn11 block: 40.5*; HNF4A DNA FP: 1.1; TPT1 inhibitor: -1.4; CSN inh: 3.5; Rpn11 confirm: 43.1*; MMP-2 counter: 8.9; Thrombin inh: 40.4*

How did N#Cc1c(-c2ccco2)cc(C2CC2)nc1N do in these assays?
Rpn11 block: 41.6*; HNF4A DNA FP: 22.6; TPT1 inhibitor: 6.1; CSN inh: 16.5; Rpn11 confirm: -6.7; MMP-2 counter: -53.9; Thrombin inh: -3.8

Results for Cc1nc2ccccn2c1-c1csc(NCc2ccco2)n1 ?
Rpn11 block: 103.4*; HNF4A DNA FP: -1.9; TPT1 inhibitor: -4.4; CSN inh: -1.0; Rpn11 confirm: -9.6; MMP-2 counter: 34.5; Thrombin inh: -20.0

Results for O=C(O)CCc1ccc(-c2ccccc2)n1CC1CCCO1 (centres undefined) ?
Rpn11 block: 55.1*; HNF4A DNA FP: -19.1; TPT1 inhibitor: 5.5; CSN inh: 4.3; Rpn11 confirm: 11.8; MMP-2 counter: -26.0; Thrombin inh: 6.4

Results for CCc1noc(C)c1C(=O)OCC(=O)Nc1cccc(C)c1 ?
Rpn11 block: 5.6; HNF4A DNA FP: 1.8; CSN inh: 4.9

What do the screens show for `CCCN=C1N(C)C[C@@H]2[C@@H]3C(=O)N(C)C(=O)[C@@H]3[C@](Cc3ccccc3)(C(=O)OC)N12`?
Rpn11 block: -5.5; HNF4A DNA FP: 0.9; CSN inh: 1.7

How did COC(=O)c1ccccc1NC(=O)COC(=O)Cc1ccc(S(=O)(=O)N2CCOCC2)s1 do in these assays?
Rpn11 block: 6.2; HNF4A DNA FP: 5.2; CSN inh: -0.1

What do the screens show for `COc1ccc(CC(=O)Nc2ccc(-c3noc(-c4ccc(Cl)cc4)n3)cc2)cc1`?
Rpn11 block: 97.8*; HNF4A DNA FP: 12.5; TPT1 inhibitor: -2.1; CSN inh: 1.2; Rpn11 confirm: -1.5; MMP-2 counter: -28.9; Thrombin inh: -15.6

What do the screens show for `CCc1ccc(C(=O)COC(=O)c2ccc(-c3nnc(-c4ccccc4)o3)cc2)cc1`?
Rpn11 block: 44.3*; HNF4A DNA FP: -3.7; TPT1 inhibitor: -2.1; CSN inh: 1.2; Rpn11 confirm: 8.0; MMP-2 counter: 5.4; Thrombin inh: -12.5

How did CC(C)(C)OC(=O)n1cccc1/C=C1\c2ccccc2C(=O)N1c1ccccc1 do in these assays?
Rpn11 block: 41.3*; HNF4A DNA FP: 27.7; CSN inh: 13.2; Rpn11 confirm: 33.8; MMP-2 counter: 21.2; Thrombin inh: 7.2

Results for CC12CCC(C/C1=N/O)C2(C)CBr (centres undefined) ?
Rpn11 block: 32.1*; HNF4A DNA FP: -7.7; TPT1 inhibitor: -5.8; CSN inh: 3.5; Rpn11 confirm: -14.1; MMP-2 counter: -50.7; Thrombin inh: -17.3

What do the screens show for `CCCN(CCC)CC(O)Cn1cc(/C=C/C(=O)c2ccccc2)c2ccccc21` (centres undefined)?
Rpn11 block: 39.0*; HNF4A DNA FP: 4.5; CSN inh: 6.2; Rpn11 confirm: 4.7; MMP-2 counter: -21.9; Thrombin inh: 12.4

What do the screens show for `O=C(Cc1cccc2ccccc12)Nc1ccc(-c2cc3ccccc3oc2=O)cc1`?
Rpn11 block: 43.3*; HNF4A DNA FP: 4.3; TPT1 inhibitor: 1.6; CSN inh: 0.2; Rpn11 confirm: 10.4; MMP-2 counter: -9.5; Thrombin inh: -7.1

Results for COc1cccc(N2CC(C(=O)Nc3nnc(SCC(=O)c4ccccc4)s3)CC2=O)c1 (centres undefined) ?
Rpn11 block: 7.5; HNF4A DNA FP: 2.1; TPT1 inhibitor: 1.6; CSN inh: -4.8

What do the screens show for `O=C1CCC(CCC(=O)N2CCCC(C(=O)c3cccc(C(F)(F)F)c3)C2)=NN1` (centres undefined)?
Rpn11 block: -2.7; HNF4A DNA FP: 6.9; TPT1 inhibitor: -1.9; CSN inh: 3.5

What do the screens show for `CCNNC(=O)C(O)(Cc1ccccc1)Cc1ccccc1`?
Rpn11 block: -2.5; HNF4A DNA FP: 0.1; TPT1 inhibitor: -2.2; CSN inh: -2.6

What do the screens show for `CCOc1cc(/C=C2\SC(=S)N(NS(=O)(=O)c3ccc(C)cc3)C2=O)ccc1O`?
Rpn11 block: 85.0*; HNF4A DNA FP: 14.4; TPT1 inhibitor: 18.4; CSN inh: 31.5; Rpn11 confirm: 69.2*; MMP-2 counter: 17.7; Thrombin inh: 56.7*

Results for O=C(CSc1nc2c([nH]c3ccccc32)c(=O)n1-c1ccccc1)N1CCOCC1 ?
Rpn11 block: 0.1; HNF4A DNA FP: -2.9; TPT1 inhibitor: -2.6; CSN inh: 0.6

What do the screens show for `CC1(C)c2[nH]c3ccccc3c2C[C@H]2C(=O)N(Cc3ccc(F)cc3)C(=O)N21`?
Rpn11 block: 2.8; HNF4A DNA FP: -0.3; TPT1 inhibitor: -1.1; CSN inh: -0.7
